Results reported in ChEMBL document CHEMBL5724801, “EUbOPEN Chemogenomics Library - Multiplex” (2024).
Where “and” joins values, the source holds several entries; their conditions need not be identical. Equal values may be shown once.

Legend:
Format in all cases: toxicity, cell-based
U2OS = assay: Multiplex assay against U2OS; details: human
How it was run: (§1)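 Cells stained live at seeding with Hoechst33342, BioTracker Green Microtubule Cytoskeleton Dye, MitoTracker Red and Annexin V Alexa Fluor 680 were imaged on a CQ1 microscope at 37°C and 5% CO2 after compound addition. Their classification by CellPathfinder machine-learning gating ran from Hoechst high-intensity objects versus normal cells, to healthy, pyknosed or fragmented nuclei among normal cells, to mitotic or apoptotic among pyknosed cells. Tubulin, mitochondrial-mass and membrane-permeability phenotypes are per cents of healthy-nucleus cells.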

HEK-293T = assay: Multiplex assay against HEK293T; details: human; how it was run: as §1
Fibroblast = assay: Multiplex assay against human fibroblast; how it was run: as §1
[1] = 12 h, 1 µM, compound concentration 1 uM
[2] = 12 h, 10 µM, compound concentration 10 uM
[3] = 24 h, 1 µM, compound concentration 1 uM
[4] = 24 h, 10 µM, compound concentration 10 uM
[5] = 48 h, 1 µM, compound concentration 1 uM
[6] = 48 h, 10 µM, compound concentration 10 uM

## CCCOc1ccc2[nH]cc(C3=CCNCC3)c2n1.Cl
U2OS; [1]
  Population Apoptotic (%): 80% and 87%
  Population Fragmented Nuclei (%): 31% and 13%
  Population Healthy Nuclei (%): 58% and 78%
  Population Hoechst High Intensity Objects (%): 2% and 1%
  Population Membrane Permeable-Phenotype (%): 2% and 11%
  Population Mitochondria Different-Phenotype (%): 1% and 7%
  Population Mitotic Cells (%): 19% and 12%
  Population Normal (%): 97% and 98%
  Population Pyknosed Nuclei (%): 9% and 8%
  Population Tubulin-Different-Phenotype (%): 1% and 5%
  Total Cell Count: 218 and 98
U2OS; [2]
  Population Apoptotic (%): 86% and 60%
  Population Fragmented Nuclei (%): 24% and 17%
  Population Healthy Nuclei (%): 66% and 74%
  Population Hoechst High Intensity Objects (%): 4% and 0%
  Population Membrane Permeable-Phenotype (%): 6% and 12%
  Population Mitochondria Different-Phenotype (%): 5%
  Population Normal (%): 96% and 100%
  Population Pyknosed Nuclei (%): 8% and 7%
  Population Tubulin-Different-Phenotype (%): 3% and 6%
  Total Cell Count: 275 and 134
U2OS; [3]
  Population Apoptotic (%): 70% and 90%
  Population Fragmented Nuclei (%): 27% and 18%
  Population Healthy Nuclei (%): 61% and 73%
  Population Hoechst High Intensity Objects (%): 1% and 2%
  Population Membrane Permeable-Phenotype (%): 6% and 3%
  Population Mitochondria Different-Phenotype (%): 1% and 3%
  Population Normal (%): 98% and 97%
  Population Pyknosed Nuclei (%): 10% and 8%
  Population Tubulin-Different-Phenotype (%): 3% and 2%
  Total Cell Count: 252 and 138
U2OS; [4]
  Population Apoptotic (%): 92% and 72%
  Population Fragmented Nuclei (%): 25% and 14%
  Population Healthy Nuclei (%): 66% and 78%
  Population Hoechst High Intensity Objects (%): 3% and 0%
  Population Membrane Permeable-Phenotype (%): 5% and 11%
  Population Mitochondria Different-Phenotype (%): 3% and 2%
  Population Normal (%): 96% and 99%
  Population Pyknosed Nuclei (%): 8% and 6%
  Population Tubulin-Different-Phenotype (%): 3% and 4%
  Total Cell Count: 323 and 162
U2OS; [5]
  Population Apoptotic (%): 91% and 75%
  Population Fragmented Nuclei (%): 19%
  Population Healthy Nuclei (%): 69% and 74%
  Population Hoechst High Intensity Objects (%): 2%
  Population Membrane Permeable-Phenotype (%): 5% and 9%
  Population Mitochondria Different-Phenotype (%): 3%
  Population Normal (%): 97%
  Population Pyknosed Nuclei (%): 10% and 6%
  Population Tubulin-Different-Phenotype (%): 1% and 3%
  Total Cell Count: 350 and 183
U2OS; [6]
  Population Apoptotic (%): 100% and 94%
  Population Fragmented Nuclei (%): 18% and 13%
  Population Healthy Nuclei (%): 75% and 78%
  Population Hoechst High Intensity Objects (%): 4% and 0%
  Population Membrane Permeable-Phenotype (%): 5% and 6%
  Population Mitochondria Different-Phenotype (%): 2% and 3%
  Population Mitotic Cells (%): 0% and 5%
  Population Normal (%): 95% and 99%
  Population Pyknosed Nuclei (%): 6% and 7%
  Population Tubulin-Different-Phenotype (%): 3%
  Total Cell Count: 423 and 243
HEK-293T; [1]
  Population Apoptotic (%): 32% and 44%
  Population Fragmented Nuclei (%): 5% and 6%
  Population Healthy Nuclei (%): 81% and 82%
  Population Hoechst High Intensity Objects (%): 5% and 4%
  Population Membrane Permeable-Phenotype (%): 0%
  Population Mitochondria Different-Phenotype (%): 41% and 52%
  Population Mitotic Cells (%): 68% and 55%
  Population Normal (%): 94% and 95%
  Population Pyknosed Nuclei (%): 12% and 10%
  Population Tubulin-Different-Phenotype (%): 39% and 21%
  Total Cell Count: 416 and 344
HEK-293T; [2]
  Population Apoptotic (%): 43% and 55%
  Population Fragmented Nuclei (%): 5% and 6%
  Population Healthy Nuclei (%): 78% and 82%
  Population Hoechst High Intensity Objects (%): 10% and 4%
  Population Membrane Permeable-Phenotype (%): 0%
  Population Mitochondria Different-Phenotype (%): 58% and 76%
  Population Mitotic Cells (%): 56% and 44%
  Population Normal (%): 89% and 95%
  Population Pyknosed Nuclei (%): 15% and 11%
  Population Tubulin-Different-Phenotype (%): 41%
  Total Cell Count: 446 and 387
HEK-293T; [3]
  Population Apoptotic (%): 28% and 35%
  Population Fragmented Nuclei (%): 10% and 9%
  Population Healthy Nuclei (%): 76% and 80%
  Population Hoechst High Intensity Objects (%): 3% and 2%
  Population Membrane Permeable-Phenotype (%): 0% and 1%
  Population Mitochondria Different-Phenotype (%): 26% and 29%
  Population Mitotic Cells (%): 71% and 64%
  Population Normal (%): 96% and 97%
  Population Pyknosed Nuclei (%): 12% and 9%
  Population Tubulin-Different-Phenotype (%): 24% and 14%
  Total Cell Count: 558 and 425
HEK-293T; [4]
  Population Apoptotic (%): 39% and 51%
  Population Fragmented Nuclei (%): 12% and 6%
  Population Healthy Nuclei (%): 74% and 81%
  Population Hoechst High Intensity Objects (%): 7% and 3%
  Population Membrane Permeable-Phenotype (%): 0%
  Population Mitochondria Different-Phenotype (%): 50% and 63%
  Population Mitotic Cells (%): 60% and 48%
  Population Normal (%): 92% and 96%
  Population Pyknosed Nuclei (%): 12% and 11%
  Population Tubulin-Different-Phenotype (%): 38% and 34%
  Total Cell Count: 583 and 502
HEK-293T; [5]
  Population Apoptotic (%): 17% and 38%
  Population Fragmented Nuclei (%): 13% and 9%
  Population Healthy Nuclei (%): 79% and 82%
  Population Hoechst High Intensity Objects (%): 2% and 1%
  Population Membrane Permeable-Phenotype (%): 0% and 1%
  Population Mitochondria Different-Phenotype (%): 15% and 20%
  Population Mitotic Cells (%): 82% and 61%
  Population Normal (%): 97% and 98%
  Population Pyknosed Nuclei (%): 6% and 7%
  Population Tubulin-Different-Phenotype (%): 12% and 9%
  Total Cell Count: 872 and 657
HEK-293T; [6]
  Population Apoptotic (%): 35% and 26%
  Population Fragmented Nuclei (%): 14% and 13%
  Population Healthy Nuclei (%): 76% and 80%
  Population Hoechst High Intensity Objects (%): 6% and 5%
  Population Membrane Permeable-Phenotype (%): 0%
  Population Mitochondria Different-Phenotype (%): 41% and 37%
  Population Mitotic Cells (%): 64% and 73%
  Population Normal (%): 93% and 94%
  Population Pyknosed Nuclei (%): 8% and 6%
  Population Tubulin-Different-Phenotype (%): 23% and 20%
  Total Cell Count: 776 and 733
Fibroblast; [1]
  Population Apoptotic (%): 42% and 48%
  Population Fragmented Nuclei (%): 13% and 25%
  Population Healthy Nuclei (%): 71% and 52%
  Population Hoechst High Intensity Objects (%): 2% and 0%
  Population Membrane Permeable-Phenotype (%): 0% and 8%
  Population Mitochondria Different-Phenotype (%): 6% and 2%
  Population Mitotic Cells (%): 57% and 51%
  Population Normal (%): 97% and 99%
  Population Pyknosed Nuclei (%): 15% and 21%
  Population Tubulin-Different-Phenotype (%): 27% and 47%
  Total Cell Count: 143 and 137
Fibroblast; [2]
  Population Apoptotic (%): 70% and 40%
  Population Fragmented Nuclei (%): 16% and 31%
  Population Healthy Nuclei (%): 70% and 48%
  Population Hoechst High Intensity Objects (%): 4% and 2%
  Population Membrane Permeable-Phenotype (%): 0% and 1%
  Population Mitochondria Different-Phenotype (%): 12% and 10%
  Population Mitotic Cells (%): 29% and 60%
  Population Normal (%): 95% and 97%
  Population Pyknosed Nuclei (%): 13% and 20%
  Population Tubulin-Different-Phenotype (%): 41% and 59%
  Total Cell Count: 133 and 125
Fibroblast; [3]
  Population Apoptotic (%): 57% and 38%
  Population Fragmented Nuclei (%): 14% and 28%
  Population Healthy Nuclei (%): 76% and 52%
  Population Hoechst High Intensity Objects (%): 2% and 0%
  Population Membrane Permeable-Phenotype (%): 0% and 5%
  Population Mitochondria Different-Phenotype (%): 6% and 5%
  Population Mitotic Cells (%): 42% and 61%
  Population Normal (%): 97% and 100%
  Population Pyknosed Nuclei (%): 9% and 18%
  Population Tubulin-Different-Phenotype (%): 20% and 40%
  Total Cell Count: 155 and 140
Fibroblast; [4]
  Population Apoptotic (%): 61% and 50%
  Population Fragmented Nuclei (%): 23% and 20%
  Population Healthy Nuclei (%): 64% and 68%
  Population Hoechst High Intensity Objects (%): 1% and 2%
  Population Membrane Permeable-Phenotype (%): 0% and 4%
  Population Mitochondria Different-Phenotype (%): 12% and 8%
  Population Mitotic Cells (%): 38% and 50%
  Population Normal (%): 98% and 97%
  Population Pyknosed Nuclei (%): 11%
  Population Tubulin-Different-Phenotype (%): 36% and 61%
  Total Cell Count: 159 and 107
Fibroblast; [5]
  Population Apoptotic (%): 69% and 64%
  Population Fragmented Nuclei (%): 17% and 36%
  Population Healthy Nuclei (%): 74% and 53%
  Population Hoechst High Intensity Objects (%): 2% and 4%
  Population Membrane Permeable-Phenotype (%): 0% and 5%
  Population Mitochondria Different-Phenotype (%): 5% and 2%
  Population Mitotic Cells (%): 30% and 35%
  Population Normal (%): 97% and 95%
  Population Pyknosed Nuclei (%): 8% and 9%
  Population Tubulin-Different-Phenotype (%): 23% and 40%
  Total Cell Count: 162 and 147
Fibroblast; [6]
  Population Apoptotic (%): 73% and 60%
  Population Fragmented Nuclei (%): 21% and 32%
  Population Healthy Nuclei (%): 65% and 62%
  Population Hoechst High Intensity Objects (%): 2% and 5%
  Population Membrane Permeable-Phenotype (%): 0% and 4%
  Population Mitochondria Different-Phenotype (%): 9% and 13%
  Population Mitotic Cells (%): 26% and 40%
  Population Normal (%): 97% and 94%
  Population Pyknosed Nuclei (%): 13% and 4%
  Population Tubulin-Different-Phenotype (%): 45% and 44%
  Total Cell Count: 150 and 116
